Screening data as filed in PubChem.
This is a sample that favours compounds with a hit; in the whole collection about 3.1% have one here.
KCNQ1 pot – potentiators or activators of human KCNQ1 potassium channel. CHO-K1 KCNQ1, thallium flux FluxOR fluorescence; hits give high values. B-score at 10 µM. hit rate 0.35% among 310,000;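 active = fluorescence ratio B-score, a plate-corrected score, at least three library SD, with initial intensity B-score within 5 SD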
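System: CHO-K1 cells stably expressing KCNQ1 / Medium: assay buffer for compound exposure, DMSO matched across wells / Reagent: thallium- and potassium-containing depolarizing buffer / Compound: one concentration, matched DMSO / Incubation: 20 min compound pretreatment at room temperature / Measured by: kinetic FluxOR fluorescence, 10 s baseline plus 110 s post-stimulus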
KCNK3 inh – human KCNK3 channel inhibition, primary screen; CHO-KCNK3 thallium flux, FluxOR fluorescence; hits give low values; B-score at 10 µM; hit rate 0.84% among 340,000; AID 602410;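 active = B-score under library mean minus 4 SD, starting fluorescence ratio at most library mean plus 5 SD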;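 also: more negative B-score means stronger inhibition of thallium flux through KCNK3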
KCNK9 inh – blocks the human KCNK9 two-pore domain potassium channel | Q9NPC2 | HEK293 KCNK9, FluxOR thallium flux fluorescence; hits give low values | B-score at 10 µM | hit rate 1.2% among 310,000;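 active = ratio B-score over 3 SD below the library mean, with starting fluorescence within 5 SD of its mean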;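 also: negative B-score means less thallium flux so channel inhibition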
hERG protect – shields human hERG channel from block by proarrhythmic agents. Q12809. CHO-hERG, FluxOR thallium flux, dofetilide IC70 present. activation (rescue from dofetilide block), less the hit threshold, % at 10 µM. hit rate 0.51% among 310,000. AID 1511;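 active = activation above the mean of controls blocked by dofetilide plus 5 SD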;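 also: thallium influx through hERG after potassium depolarization seen as dye fluorescence rise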
Target sequence (Q12809 whole entry, looked up): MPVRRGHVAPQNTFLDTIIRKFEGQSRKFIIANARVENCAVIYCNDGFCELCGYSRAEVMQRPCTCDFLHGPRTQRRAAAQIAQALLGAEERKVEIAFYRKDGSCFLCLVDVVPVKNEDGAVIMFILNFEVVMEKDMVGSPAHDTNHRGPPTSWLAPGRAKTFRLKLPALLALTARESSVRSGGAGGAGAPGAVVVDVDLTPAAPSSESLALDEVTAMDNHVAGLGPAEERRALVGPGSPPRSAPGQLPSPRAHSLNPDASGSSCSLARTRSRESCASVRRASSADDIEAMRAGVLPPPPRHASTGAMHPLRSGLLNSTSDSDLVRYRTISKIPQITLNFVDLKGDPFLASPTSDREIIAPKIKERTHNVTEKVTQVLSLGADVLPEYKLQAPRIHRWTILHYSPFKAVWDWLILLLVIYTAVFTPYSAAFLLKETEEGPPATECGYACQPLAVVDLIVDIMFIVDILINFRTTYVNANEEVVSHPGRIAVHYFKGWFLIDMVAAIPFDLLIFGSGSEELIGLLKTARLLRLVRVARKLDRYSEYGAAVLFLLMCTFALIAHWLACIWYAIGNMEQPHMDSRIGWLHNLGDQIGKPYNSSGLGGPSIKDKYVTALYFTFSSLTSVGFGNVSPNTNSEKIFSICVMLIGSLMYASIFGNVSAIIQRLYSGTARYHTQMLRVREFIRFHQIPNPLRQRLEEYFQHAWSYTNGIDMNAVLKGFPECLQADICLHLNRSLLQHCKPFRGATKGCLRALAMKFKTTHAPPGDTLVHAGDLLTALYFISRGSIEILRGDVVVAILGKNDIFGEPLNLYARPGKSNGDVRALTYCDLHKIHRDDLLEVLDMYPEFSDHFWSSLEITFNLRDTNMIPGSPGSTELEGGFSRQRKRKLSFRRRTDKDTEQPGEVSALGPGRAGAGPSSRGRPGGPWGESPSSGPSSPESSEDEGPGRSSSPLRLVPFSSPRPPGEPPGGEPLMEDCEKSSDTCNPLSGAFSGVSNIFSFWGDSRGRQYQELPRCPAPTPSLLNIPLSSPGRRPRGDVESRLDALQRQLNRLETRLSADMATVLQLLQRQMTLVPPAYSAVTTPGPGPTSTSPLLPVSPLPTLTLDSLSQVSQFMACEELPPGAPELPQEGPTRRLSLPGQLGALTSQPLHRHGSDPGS
KCNQ1 inh – human KCNQ1 channel inhibition. P51787. CHO-K1 KCNQ1, FluxOR thallium flux fluorescence; hits give high values. B-score at 10 µM. hit rate 1.3% among 310,000;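 active = compounds whose thallium flux B-score, printed positive for inhibition, exceeds three library SD while starting fluorescence stays within three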;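 also: channel opened by potassium depolarization with thallium stimulus after 20 min compound exposure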
The depositor's hits bear a star; i = inactive; . = not tested or not shown.

SMILES	KCNQ1 pot	KCNK3 inh	KCNK9 inh	hERG protect	KCNQ1 inh
Cc1ccc(-n2ncc(C(=O)Nc3cc(Cl)cc(Cl)c3)c2C2CCNCC2)cc1C	17*	i	i	-25.4	i
CCCOc1ccc(Cl)cc1/C=C1/C(=O)ON=C1C	i	i	i	-3.8	i
COC(=O)c1ccc(C(NC(=O)OCc2ccccc2)/C(C)=C/[C@@H](C)C(=O)NCc2ccc(-c3ccccc3)cc2)cc1 (some centres not stated)	i	i	i	-14.3	i
CSCC[C@H](N)C(=O)N1CCC(C(=O)N[C@H](C)C(=O)NC(C)c2ccccc2)CC1 (some centres not stated)	i	i	i	-3.4	i
CN(C)c1cccc(C(=O)NNC(=S)NC2CC3CCC2C3)c1 (configuration not stated)	i	i	i	-7.7	i
Cc1ccc(NC(=O)COC(=O)c2ccc(NC(=O)CC#N)cc2)cc1S(=O)(=O)N1CCOCC1	.	i	.	.	.
CCC(=O)Nc1cccc(C2=NOC3(C2)C[C@@H](C(N)=O)N(C(=O)CC)C3)c1 (some centres not stated)	i	i	i	-12.3	i
O=C(NC1CCCCC1)C(c1cccs1)N(Cc1cccs1)C(=O)c1cccs1 (configuration not stated)	i	i	i	-11.8	8*
N#Cc1ccc(COC(=O)c2ccc3c(c2)OCO3)cc1	i	i	i	-2.4	i
O=C(NCC1CC1)c1cc(-c2ccccc2)nn1CC1CC(c2cccc([N+](=O)[O-])c2)=NO1 (configuration not stated)	i	i	-8.34*	-8.2	i
COc1ccc(C(=O)NCCN2CCCC2)cc1[N+](=O)[O-]	i	i	i	-2.6	i
COc1cc(-c2nc(C(=O)NCC3CCCO3)cc3c2[nH]c2ccccc23)cc(OC)c1OC (configuration not stated)	i	i	i	-29.9	i
CCOc1ccc(Cc2nnc(SCC(=O)Nc3c(C)cccc3C)[nH]c2=O)cc1	i	i	i	-9.0	i
O=C(c1ccccc1)c1coc2ccc(O)c(CN3CCOCC3)c12	i	i	i	-5.7	i
Cc1ccc(C(NC(=O)NC(C)c2ccccc2)C(Cl)(Cl)Cl)cc1F (configuration not stated)	i	i	i	-3.1	7*
COC(=O)c1cnn(-c2ccc(F)cc2F)c1/C=N/NC(=S)NC(C)(C)C	i	i	-6.99*	-3.6	i
COc1ccc(C(CCNC(C)c2ccccc2)C(C)C)cc1 (configuration not stated)	i	i	i	-10.2	i
Cc1ccccc1CC(=O)NC1CCN(Cc2ccccc2)CC1	i	i	i	8.2*	i
Cn1c(SCCC#N)nnc1-c1ccc(F)cc1	i	i	i	-14.5	i
CC(NC(=O)C1CCCC1)c1ccc(Br)cc1 (configuration not stated)	i	i	i	5.5*	i
CCSc1nnc2ccc(-c3ccc(C)cc3)nn12	i	i	i	-3.0	i
CCOC(=O)C1=C(C)OC(N)=C(C#N)C1c1c(C)nn(-c2ccc(C)cc2)c1Cl (configuration not stated)	i	.	-9.75*	-20.1	i
O=C1NC(=O)/C(=C/c2ccccc2Oc2ccc(Cl)cc2)S1	i	i	i	-10.1	11*
O=C(CSc1nnc(CNC(=O)c2cccc(C(F)(F)F)c2)o1)NC1CCCC1	i	i	i	-6.2	i
O=C(Oc1cccc(NC(=O)c2ccco2)c1)c1ccc(Br)c(S(=O)(=O)N2CCCCC2)c1	i	i	-7.79*	-15.5	i
SMILES	KCNQ1 pot	KCNK3 inh	KCNK9 inh	hERG protect	KCNQ1 inh
Cc1ccccc1C(=O)NNC(=S)NC(=O)c1ccc(Cl)cc1Cl	15*	i	i	-15.2	i
Cc1nc(N2CCCCC2)c2c(C)c(C(=O)Nc3ccccc3C(F)(F)F)sc2n1	i	i	i	-2.5	i
Oc1c(Cl)cc(Cl)cc1/C=N/c1nccs1	9*	i	i	-6.2	i
O=C(N/N=C/c1ccc([N+](=O)[O-])o1)c1cn(-c2ccccc2)nc1-c1ccc(Cl)cc1	i	i	i	8.3*	i
COc1ccn(C2CCCCO2)c(=O)n1 (configuration not stated)	.	i	.	.	.
Cc1[nH]c(=O)[nH]c(=O)c1S(=O)(=O)Nc1ccc(F)cc1F	i	i	i	-4.3	i
CC(C)OCCCNC(=O)c1cn(C)c2ccc(S(=O)(=O)N3CCCC3)cc2c1=O	i	i	i	-8.2	i
CNC(=O)CN(c1cccc2ccccc12)S(C)(=O)=O	i	i	i	7.0*	i
CC1(c2ccccc2Br)NC(=O)N(CC(=O)NC2CCCCC2)C1=O (configuration not stated)	.	i	.	.	.
CCCCCCc1cc2cc(C(=O)Nc3ccc(OC)cc3)c(=O)oc2cc1O	i	i	i	-0.4	i
Cc1nc(N2CCN(C(=O)c3ccco3)CC2)c2c3c(sc2n1)CCCC3	i	i	i	-14.6	i
CN(C)Cc1nc2ccccc2c(=O)n1Cc1nc(-c2cccc([N+](=O)[O-])c2)cs1	i	i	-7.62*	-12.8	i
O=C(COC(=O)C1CCC(=O)N1)Nc1ccc(Oc2ccccc2)cc1 (configuration not stated)	i	i	i	33.3*	i
O=C1NC2=C(C(=O)CCC2)C(c2cccc([N+](=O)[O-])c2)N1 (configuration not stated)	i	i	i	-2.4	i
CCc1nonc1NC(=O)COc1ccc(Cl)c(C)c1	i	i	i	-9.3	6*
COC(=O)N/N=C/c1cc(N=Nc2ccccc2Cl)ccc1O	i	i	-7.95*	-9.8	i
CCN(CC(=O)Nc1c(F)cccc1F)C(=O)c1ccc(C(F)(F)F)cc1	i	i	-7.89*	-1.4	i
COc1ccc(C(=O)Nc2cc(OC)ccc2OC)cc1	i	i	i	-7.6	i
O=C(NC(=S)Nc1ccc(CN2CCOCC2)cc1)c1ccc(-c2cccc(Cl)c2)o1	20*	i	i	-2.5	i
COc1ccc(NC(=S)NCCC(c2ccccc2)c2ccccc2)c(OC)c1	29*	i	i	-10.9	i
